From ChEMBL document CHEMBL1926548, “Synthesis and study of new paramagnetic resveratrol analogues” (Bioorg Med Chem, 2011)
Activity calls are given as the source filed them. The rule behind the calls is not given here.

Key:
RAW264.7 [1] = assay: Antiinflammatory activity in mouse RAW264.7 cells assessed as inhibition of LPS-induced ROS production after 24 hrs using DCFH-DA by fluorescent microplate reader; type: functional, cell-based
How it was run: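 Cells seeded 5*10^4/well and kept overnight at 37 °C, 5% CO2 in DMEM with 10% heat-inactivated FCS and L-glutamine. Fresh medium, then LPS (E. coli 0127:B8, 100 ng/mL) with or without compound (12.5–100 µM) for 24 h. C400 (2 µg/mL) added for a further 2 h. Fluorescence read at ex 485/em 555 nm. Reported as % of LPS-only mean. n = 6, three repeats.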

RAW264.7 [2] = assay: Antiinflammatory activity in mouse RAW264.7 cells assessed as inhibition of LPS-induced TNF-alpha production at 50 uM after 1.5 hrs by ELISA; type: functional, cell-based
How it was run: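 Cells seeded 2*10^5/well and cultured overnight as above. Fresh medium, then LPS (100 ng/mL) alone or with compound for 1.5 h. TNFα in medium measured with a mouse TNFα ELISA kit, read at 450 nm. Reported as % of LPS-only mean. n = 3, three repeats. Groups compared at p<0.05.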

RAW264.7 [3] = assay: Antiinflammatory activity in mouse RAW264.7 cells assessed as inhibition of LPS-induced nitrite production after 24 hrs by Griess method; type: functional, cell-based
How it was run: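 Seeding, medium, overnight culture and treatment as for ROS: LPS 100 ng/mL plus compound at 12.5–100 µM for 24 h. Culture medium mixed with an equal volume of Griess reagent (1% sulphanilamide, 0.1% naphthylethylenediamide, 5% phosphoric acid). Absorbance read at 550 nm and expressed as % of LPS-only mean. n = 6, three repeats.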

[4] = Antioxidant activity in ethyl alcohol assessed as trolox equivalents of ABTS radical scavenging activity after 6 mins by TEAC assay; type: functional
How it was run: (§1)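 ABTS (7 mM in water) reacted with 2.45 mM persulfate (final) for 12–16 h in the dark at room temperature. Diluted in ethanol or 0.05 M PBS pH 7.4 to A734 0.70 ± 0.02. Compound added at 2.5–12.5 µM, read at 734 nm after 6 min at 25 °C. TEAC = slope of % inhibition vs concentration divided by Trolox slope. Three independent experiments.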

[5] = Antioxidant activity in 0.05 M phosphate buffered saline assessed as trolox equivalents of ABTS radical scavenging activity after 6 mins by TEAC assay; type: functional; how it was run: as §1

Row | Structure (SMILES) | inhibition (RAW264.7 [1]) | inhibition (RAW264.7 [2]) | inhibition (RAW264.7 [3]) | Ratio [4] | Ratio [5]
1 | COc1cc(OC)cc(C2=C(c3cc(OC)cc(OC)c3)C(C)(C)NC2(C)C)c1 | Dose-dependent effect | Active | Dose-dependent effect | – | –
2 | CC1(C)c2ccc(/C=C/c3cc(O)cc(O)c3)cc2C(C)(C)N1[O] | Dose-dependent effect | Active | Dose-dependent effect | 0.98 | –
3 | Oc1ccc(/C=C/c2cc(O)cc(O)c2)cc1 | Dose-dependent effect | Active | Dose-dependent effect | 1 | 1.3
4 | COc1cc(/C=C/C2=CC(C)(C)N([O])C(C)(C)C2)cc(OC)c1 | Dose-dependent effect | – | Dose-dependent effect | 0.2 | –
5 | CC1(C)C(c2ccc(O)cc2)=C(c2cc(O)cc(O)c2)C(C)(C)N1[O] | Dose-dependent effect | inactive | Dose-dependent effect | 1.02 | –
6 | COc1ccc(/C=C/c2cc(OC)cc(OC)c2)cc1 | – | – | – | 0.04 | –
7 | CC1(C)C=C(/C=C/c2cc(O)cc(O)c2)CC(C)(C)N1O | – | – | – | – | 0.62
8 | CC1(C)C=C(/C=C/C2=CC(C)(C)N(O)C(C)(C)C2)CC(C)(C)N1O | – | – | – | – | 0.37
9 | CC1(C)c2ccc(/C=C/c3cc(O)cc(O)c3)cc2C(C)(C)N1O | – | – | – | – | 0.67
10 | COc1cc(/C=C/C2=CC(C)(C)NC(C)(C)C2)cc(OC)c1 | Dose-dependent effect | Active | Dose-dependent effect | 0.32 | 0.02
11 | COc1cc(/C=C/C2=CC(C)(C)N(O)C(C)(C)C2)cc(OC)c1 | – | – | – | – | 0.28
12 | CC1(C)C=C(/C=C/C2=CC(C)(C)N([O])C(C)(C)C2)CC(C)(C)N1[O] | Dose-dependent effect | Active | Dose-dependent effect | 0.22 | –
13 | CC1(C)C=C(/C=C/c2cc(O)cc(O)c2)CC(C)(C)N1[O] | Dose-dependent effect | Active | Dose-dependent effect | 0.92 | –
